One compound from ChEMBL document CHEMBL4613249, “Serendipitous Discovery of Leucine and Methionine Depletion Agents during the Search for Polyamine Transport Inhibitors” (J Med Chem, 2020) can be followed below.

For series [1], the system named is L3.6pl. In words: Effect on polyamine level in human L3.6PL cells assessed as spermidine level per mg protein in supernatant at 5 uM measured after 72 hrs in presence of amine oxidase suppressor aminoguanidine by LCMS analysis (reference value: 339 pmol/mg). It counts as functional.
Series [2] concerns L3.6pl. The experiment in a line: Effect on polyamine level in human L3.6PL cells assessed as decrease in intracellular spermidine level at 1 uM measured after 72 hrs in presence of amine oxidase suppressor aminoguanidine and Ant-44 by LCMS analysis. In kind it is functional, cell-based. The gist of the method: (§1)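 L3.6pl cells dosed with Ant-44 fixed at 2 μM plus increasing compound for 72 h at 37°C. Intracellular polyamines and Ant-44 given as nmol/mg protein, in duplicate, with a parallel untreated control.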

Series [3] concerns L3.6pl. The experiment in a line: Effect on polyamine level in human L3.6PL cells assessed as decrease in intracellular spermine level at 7 uM measured after 72 hrs in presence of amine oxidase suppressor aminoguanidine by LCMS analysis relative to control. In kind it is functional. More on the design: scale not given: the % may be the effect or the level left. In a few lines:
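L3.6pl cells, 50,000 cells/mL in 10 mL per Petri dish with 1 mM aminoguanidine, plated overnight. Dosed with compound at 2, 5 or 7 μM from PBS stocks, then 72 h at 37°C. Intracellular polyamines measured by N-dansylation and HPLC, in duplicate, as nmol/mg protein against a parallel untreated control.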

Series [4] concerns the target Large neutral amino acids transporter small subunit 1 (Homo sapiens) (UniProt Q01650). The experiment in a line: Induction of LAT1-mediated polyamine efflux in aminoguanidine pretreated human L3.6PL cells assessed as reduction in cell viability up to 15 uM by MTS assay. It counts as cell-based. The note with it: TDE = time-dependent effect.
For series [5], the system named is L3.6pl. In words: Effect on polyamine level in human L3.6PL cells assessed as acetyl spermidine level per mg protein in supernatant at 2 uM measured after 72 hrs in presence of amine oxidase suppressor aminoguanidine by LCMS analysis (reference value: 1936 +/- 1365 pmol/mg). In kind it is functional.
The test system of another series is CHO-MG. The experiment in a line: Induction of polyamine efflux in aminoguanidine pretreated CHO-MG cells assessed as reduction in cell viability measured after 72 hrs in presence of spermidine by MTS assay. It counts as ADME, cell-based, Cricetulus griseus. The note with it: chinese hamster. On the technique in general: Tetrazolium dyes change colour on reduction, which living cells bring about.

Series [6] can be described thus: Selectivity index, ratio of IC50 for cytotoxicity against CHO-MG cells assessed as reduction in cell viability after 48 hrs by MTS assay to IC50 for […] human L3.6PL cells assessed as reduction in cell viability after 48 hrs by MTS assay. The gist of the method:
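The ratio is of 48 h IC50 values from MTS growth assays. CHO K1/CHO-MG cells were plated at 1000 cells/well and L3.6pl at 500 cells/well, drug in PBS was added after overnight incubation, and absorbance was read at 490 nm. IC50 is 50% growth versus untreated control; runs were done twice in triplicate.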

Series [7] relates to L3.6pl. The experiment in a line: Cytotoxicity against human L3.6PL cells assessed as reduction in cell viability at 1 uM measured after 72 hrs by MTS assay. It counts as cell-based. In a few lines: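 L3.6pl cells given compound at increasing concentrations, alone or with Ant-44 fixed at 2 μM, for 72 h at 37°C. % cell growth by MTS against an untreated control run in parallel, in triplicate.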

Series [8] concerns L3.6pl. In words: Effect on polyamine level in human L3.6PL cells assessed as decrease in intracellular spermidine level at 7 uM measured after 72 hrs in presence of amine oxidase suppressor aminoguanidine […] relative to control. In kind it is functional. Further details: scale not given: the % may be the effect or the level left.
Series [9] deals with Large neutral amino acids transporter small subunit 1 (Homo sapiens) (UniProt Q01650). In words: Inhibition of LAT1-mediated [3H]-leucine uptake in human L3.6PL cells measured after 2 mins by scintillation counting analysis. In kind it is cell-based.
Chain of Large neutral amino acids transporter small subunit 1 (Homo sapiens) (Q01650 whole entry): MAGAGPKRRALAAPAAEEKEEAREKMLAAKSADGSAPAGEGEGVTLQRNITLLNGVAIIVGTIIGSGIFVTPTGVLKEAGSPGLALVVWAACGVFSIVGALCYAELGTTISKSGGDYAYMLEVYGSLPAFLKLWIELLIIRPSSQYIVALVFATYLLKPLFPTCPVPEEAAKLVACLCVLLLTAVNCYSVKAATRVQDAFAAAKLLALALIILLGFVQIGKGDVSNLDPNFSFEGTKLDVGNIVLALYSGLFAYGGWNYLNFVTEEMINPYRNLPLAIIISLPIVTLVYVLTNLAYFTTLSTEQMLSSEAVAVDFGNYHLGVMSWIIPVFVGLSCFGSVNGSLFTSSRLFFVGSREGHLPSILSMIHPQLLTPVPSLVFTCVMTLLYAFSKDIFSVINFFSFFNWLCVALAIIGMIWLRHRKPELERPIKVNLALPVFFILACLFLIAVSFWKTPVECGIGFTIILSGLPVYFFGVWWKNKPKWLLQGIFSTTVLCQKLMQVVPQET
For series [10], the system named is L3.6pl. In words: Effect on polyamine level in human L3.6PL cells assessed as decrease in intracellular putrescine level at 1 uM measured after 72 hrs in presence of amine oxidase suppressor aminoguanidine and Ant-44 by LCMS analysis. In kind it is functional, cell-based. In a few lines: as §1
Series [11] has as its target Large neutral amino acids transporter small subunit 1 (Homo sapiens) (UniProt Q01650). The experiment in a line: Inhibition of LAT1-mediated amino acid transport in human L3.6PL cells assessed as reduction in intracellular leucine level by measuring leucine level per mg protein in cell lysate at 7 uM measured after 72 hrs by LCMS analysis (reference value: 232 +/- 10 pmol/mg). In kind it is cell-based. In a few lines:
(§2)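 L3.6pl cells (50,000 cells/mL, 10 mL, 1 mM aminoguanidine) were seeded in poly-lysine-treated 9 cm dishes and incubated overnight at 37°C. They were then dosed with compound at 2, 5 or 7 μM from PBS stocks (2, 5, 7 mM) and incubated 72 h. Runs were done in triplicate, with amino acid levels per mg protein.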

In series [12] the test system is L3.6pl. In words: Effect on polyamine level in human L3.6PL cells assessed as leucine level per mg protein in supernatant at 2 uM measured after 72 hrs in presence of amine oxidase suppressor aminoguanidine by LCMS analysis (reference value: 18009 +/- 9061 pmol/mg). It counts as functional.
Series [13] has as its target Large neutral amino acids transporter small subunit 1 (Homo sapiens) (UniProt Q01650). The experiment in a line: Inhibition of LAT1-mediated amino acid transport in human L3.6PL cells assessed as reduction in intracellular leucine level by measuring leucine level per mg protein in cell lysate at 2 uM measured after 72 hrs by LCMS analysis (reference value: 232 +/- 10 pmol/mg). In kind it is cell-based. In a few lines: as §2

Series [14] has the same target. In words: Induction of LAT1-mediated polyamine efflux in aminoguanidine pretreated human L3.6PL cells assessed as reduction in cell viability at 5 uM measured after 72 hrs in presence of putrescine by MTS assay. It counts as cell-based. In a few lines:
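L3.6pl cells pre-incubated 24 h with 250 μM aminoguanidine. Then given increasing compound plus putrescine, spermidine or spermine, each fixed at 1 or 5 μM, for 72 h at 37°C. Growth by MTS relative to untreated control.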

Series [15] concerns L3.6pl. The experiment in a line: Effect on polyamine level in human L3.6PL cells assessed as decrease in intracellular spermine level at 1 uM measured after 72 hrs in presence of amine oxidase suppressor aminoguanidine and Ant-44 by LCMS analysis. It counts as functional, cell-based. The gist of the method: as §1
The test system of a further series is CHO-K1. The experiment in a line: Cytotoxicity against CHOK1 cells assessed as reduction in cell viability after 48 hrs by MTS assay. In kind it is cell-based. The following applies: Cricetulus griseus, CHO-K1, 48 h. In a few lines:
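Cells in RPMI 1640 with 10% FBS, 1% penicillin/streptomycin, 37°C, 5% CO2, with aminoguanidine (1 mM for CHO K1 and CHO-MG, 250 μM for L3.6pl). Plated overnight at 1000 cells/well (CHO lines) or 500 cells/well (L3.6pl). Compound in PBS added, 48 h exposure. Growth read as MTS formazan absorbance at 490 nm. IC50 is the dose giving 50% relative growth versus untreated control. Run twice in triplicate.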

The test system of series [16] is L3.6pl. In words: Effect on polyamine level in human L3.6PL cells assessed as phenylalanine level per mg protein in supernatant at 2 uM measured after 72 hrs in presence of amine oxidase suppressor aminoguanidine by LCMS analysis (reference value: 14299 +/- 7194 pmol/mg). In kind it is functional.
The subject of series [17] is L3.6pl. In words: Effect on polyamine level in human L3.6PL cells assessed as acetyl spermine level per mg protein in supernatant at 5 uM measured after 72 hrs in presence of amine oxidase suppressor aminoguanidine by LCMS analysis (reference value: 77 +/- 43 pmol/mg). In kind it is functional.
Series [18] has as its system L3.6pl. The experiment in a line: Effect on polyamine level in human L3.6PL cells assessed as acetyl spermine level per mg protein in supernatant at 2 uM measured after 72 hrs in presence of amine oxidase suppressor aminoguanidine by LCMS analysis (reference value: 77 +/- 43 pmol/mg). In kind it is functional.

pIC50: −log10 of the molar value. The source made the active and inactive calls. The calls are words filed in the database; no cut-off is given here.

Turning to `CC(C)CCN1CCN([C@@H](CNCc2ccccc2)CC2CCCCC2)C[C@@H]1CC(C)C`, the Activity with L3.6pl [1] is 167 pmol/mg; in the series with L3.6pl [3], 30%; in series [4], “Tde”; with L3.6pl [5] it was 1649 pmol/mg; with CHO-MG it was “Active”; with L3.6pl [7], “Non-Toxic”. Further, the Activity with L3.6pl [8] was 50%; in [11] it was 77 pmol/mg; in the series with L3.6pl [12], 15055 pmol/mg; in series [13], 152 pmol/mg; in the series with L3.6pl [16], 11954 pmol/mg; with L3.6pl [17], 36 pmol/mg. The Activity in the series on L3.6pl [18] is listed as 49 pmol/mg. For the same compound, the result (with L3.6pl [2]; with L3.6pl [10]; in series [14]; in the series with L3.6pl [15]) was Active. In addition, the “Ratio IC50” value in series [6] was 2. In series [9], the inhibition entry was “inactive”. For the same compound, the pIC50 (usually the negative decadic logarithm of the IC50, by convention in mol/L) in the series with CHO-K1 is 5.10.
